# Results collected from several papers.
# Target: Casein kinase I isoform delta (CSNK1D, Homo sapiens, UniProt P48730)
Structure (SMILES),effect on,action,method,tested at,quantity,value
CN(c1ccnc(CNc2nc(Nc3ccc4c(c3)CC(=O)N4)ncc2C(F)(F)F)n1)S(C)(=O)=O,cell-free assay,,competition with immobilised ligand,1 µM,remaining binding,100%
O=C(Nc1cnn(-c2csc(C(=O)NC3COC3)c2)c1)Nc1ccccc1Cl,enzyme activity,inhibitor,,5 µM,remaining activity,101%
COc1cc(Nc2cnc(C#N)c(O[C@H](C)CN(C)C)n2)ncc1-c1cnn(C)c1,enzyme activity,inhibitor,radiometric,1 µM,remaining activity,76%
Cc1cnc(NC2CCOCC2)nc1-n1cnc(C(=O)NC(CN)c2cc(F)cc(Cl)c2)c1 (stereo not shown),enzyme activity,inhibitor,radiometric,1 µM,remaining activity,53%
C[C@@]1(Cc2ccc(C#N)cc2)C(=O)N(c2cc(Cl)cc(Cl)c2)c2ncc(C(=O)NC3(c4nc(C5CCC5)no4)CC3)n21,cell-free assay,,competition with immobilised ligand,1 µM,remaining binding,100%
O=C1Nc2ccc(Cl)cc2C1=Cc1cc(Cl)c(O)c(Cl)c1,cell-free assay,,,0.5 µM,remaining signal,89.6%
O=C(CSc1nc2nccnc2c(=O)n1CCc1ccccc1)Nc1nccs1,enzyme activity,inhibitor,,10 µM,inhibition,7%
Nc1ncnc2occ(-c3ccc(NC(=O)Nc4cc(C(F)(F)F)ccc4F)cc3)c12,cell-free assay,inhibitor,,20 µM,remaining signal,3.9%
CN([C@@H]1CCc2c(CC(=O)O)c3cc(S(C)(=O)=O)ccc3n2C1)S(=O)(=O)c1ccc(F)cc1,cell-free assay,,competition with immobilised ligand,1 µM,remaining binding,100%
Cc1cc(NC(=O)c2cccc3cc(-c4cccc5[nH]nc(N)c45)ccc23)ccc1F,enzyme activity,inhibitor,,0.1 µM,activity vs control,96%
COc1cc(Cl)c(C(=O)N[C@@H](CN[C@H]2CC[C@@H](N)CC2)Cc2ccc(C#N)cc2)cc1-c1ccc(CN[C@H](C)c2ccc(C)cc2)o1,enzyme activity,inhibitor,,1 µM,remaining activity,89%
CNc1cccc2cc(C(=O)Nc3ccc(C(=O)O)cc3)c(=O)[nH]c12,enzyme activity,inhibitor,,10 µM,inhibition,25%
CC(C)(O)[C@H]1CC[C@H](Nc2ccc3ncc(-c4cccc(C(F)(F)F)c4)n3n2)CC1,enzyme activity,inhibitor,,1 µM,remaining activity,84.2%
COc1cc2ncnc(Nc3ccc(Oc4ccccc4)c(C)c3C)c2cc1OC,enzyme activity,inhibitor,,1 µM,inhibition,1%
O=C(NCc1ncc(C(F)(F)F)cc1Cl)c1ccc2c(c1)C1(CCS(=O)(=O)CC1)[C@@H](C1CC1)N2S(=O)(=O)c1ccc(F)cc1,cell-free assay,,competition with immobilised ligand,1 µM,remaining binding,93%
O=C1NC(=O)c2cc(Nc3ccc(F)cc3)c(Nc3ccc(F)cc3)cc21,cell-free assay,,,0.5 µM,remaining signal,109%
FC(F)(F)Oc1cccc(-c2cnc3ccc(-c4ccncc4)nn23)c1,enzyme activity,inhibitor,radiometric,5 µM,activity vs control,97%
CS(=O)(=O)N1CCCC(NC(=O)[C@H](CCC2CCCCC2)NC(=O)c2ccc(CNC(=O)c3cnc4ccccn34)cc2)C1 (stereo partly shown),cell-free assay,,competition with immobilised ligand,0.1 µM,remaining binding,84%
Nc1ncnc2c1cnn2-c1ccccc1,cell-free assay,,,0.5 µM,remaining signal,79.5%
CC/C(=N\NC(=O)NCc1cccc(O)c1)c1ccc(O)c(C)c1O,enzyme activity,inhibitor,,0.1 µM,inhibition,3.7%
N#CCCc1ccc2c(c1)-c1[nH]c3ccc([N+](=O)[O-])cc3c1CC(=O)N2,cell-free assay,,,0.5 µM,remaining signal,97.4%
Cc1cc(-n2nc(Cc3cc(F)cc(C(F)(F)F)c3)nc2C)ccc1C(N)=O,cell-free assay,,competition with immobilised ligand,1 µM,remaining binding,100%
Cc1ccc(NC(=O)c2ccc(C)c(C(F)(F)F)c2)cc1C#Cc1nn(C2CCC(O)CC2)c2ncnc(N)c12 (stereo not shown),cell-free assay,,,10 µM,remaining signal,88%
CC(C)(C)c1nc2c(s1)c1nc(N)ncc1c1ccc(NS(=O)(=O)c3c(F)cccc3F)c(F)c12,enzyme activity,inhibitor,radiometric,1 µM,remaining activity,79%
Nc1c(C(=O)NCc2ccc(C(=O)NCCCC3CCCCC3)cc2)cnn1-c1ccccc1,cell-free assay,,competition with immobilised ligand,0.1 µM,remaining binding,100%
